# Measurements pooled from the literature.
Compound,target or system,assay,test system,conditions,quantity,result
CCS(=O)(=O)Oc1cc(C=NNC(=O)CSc2nc3ccc(Cl)cc3c(=O)n2-c2ccccc2)ccc1OC,Klebsiella pneumoniae,"microbial growth, well diffusion",,20 µg/mL,inhibition zone,2 mm
CC1(C)C[C@H]2[C@H]1CC[C@]1(C)CCC[C@@]2(n2cc(C(=O)NC3CCNCC3)nn2)C1,HT-29,"cell growth or viability, CCK-8",,50 µM,inhibition,74.4%
Cc1nc(Nc2ncc(C(=O)Nc3c(C)cccc3Cl)s2)cc(N2CC[C@H](O)C2)n1,CA46,"cell growth or viability, ATP luminescence",,"10 µM, 72 h",inhibition,56%
CCCS(=O)(=O)Oc1ccc(C=NNC(=O)CSc2nc3ccc(Cl)cc3c(=O)n2-c2ccccc2)cc1,Klebsiella pneumoniae,"microbial growth, well diffusion",,20 µg/mL,inhibition zone,3 mm
CC1(C)C[C@H]2[C@H]1CC[C@]1(C)CCC[C@@]2(NS(=O)(=O)C(C)(C)C)C1,HT-29,"cell growth or viability, CCK-8",,10 µM,inhibition,< 50%
CN(C)c1ccc(C=Nn2c(-c3ccccc3)nc3ccc(Cl)cc3c2=O)cc1,LLC-PK1,"cell growth or viability, MTT",,72 h,IC50,62.8 µM
CC[C@H]1OC(=O)[C@H](C)[C@@H](O[C@H]2C[C@@](C)(OC)[C@@H](O)[C@H](C)O2)[C@H](C)[C@@H](O[C@@H]2O[C@H](C)C[C@H](N(C)C)[C@H]2O)[C@](C)(O)C[C@@H](C)/C(=N\OCOCCOC)[C@H](C)[C@@H](O)[C@]1(C)O,Streptococcus pneumoniae,microbial growth,PRSP,clinical isolate,MIC90,16 µg/mL
COc1ccc(-c2cn([C@@]34CCC[C@@](C)(CC[C@@H]5[C@@H]3CC5(C)C)C4)nn2)cc1,HT-29,"cell growth or viability, CCK-8",,50 µM,inhibition,44.8%
COc1ccc(C=NNC(=O)CSc2nc3c(C)cccc3c(=O)n2-c2ccccc2)cc1OS(C)(=O)=O,Klebsiella pneumoniae,"microbial growth, well diffusion",,20 µg/mL,inhibition zone,2 mm
C=C[C@]1(C)C[C@@H](OC(=O)CS[C@@H]2C[C@H]3CC[C@@H](C2)N3C)[C@]2(C)[C@H](C)CC[C@]3(CCC(=O)[C@H]32)[C@@H](C)[C@@H]1O,Streptococcus pneumoniae,microbial growth,PRSP,clinical isolate,MIC90,0.0312 µg/mL
CC(C)(O/N=C(\C(=O)N[C@@H]1C(=O)N2C(C(=O)[O-])=C(C[n+]3ccccc3)CS[C@H]12)c1csc(N)n1)C(=O)O,Klebsiella pneumoniae,"microbial growth, broth dilution",ATCC43816,,MIC,< 0.5 µg/mL
CC1(C)C[C@H]2[C@H]1CC[C@]1(C)CCC[C@@]2(n2cc(-c3ccc(F)cc3)nn2)C1,HT-29,"cell growth or viability, CCK-8",,10 µM,inhibition,< 50%
CCCS(=O)(=O)Oc1ccc(C=NNC(=O)CSc2nc3c(C)cccc3c(=O)n2-c2ccccc2)cc1OC,Klebsiella pneumoniae,"microbial growth, well diffusion",,20 µg/mL,inhibition zone,2 mm
CC1(C)S[C@@H]2[C@H](NC(=O)[C@H](N)c3ccccc3)C(=O)N2[C@H]1C(=O)O,Streptococcus pneumoniae,"microbial growth, agar dilution",ATCC49619,,MIC,0.5 µg/mL
CC1(C)C[C@H]2[C@H]1CC[C@]1(C)CCC[C@@]2(NS(=O)(=O)c2ccc(OC(F)(F)F)cc2)C1,HT-29,"cell growth or viability, CCK-8",,10 µM,inhibition,< 50%
CCS(=O)(=O)Oc1cc(C=NNC(=O)CSc2nc3c(C)cccc3c(=O)n2-c2ccccc2)ccc1OC,Klebsiella pneumoniae,"microbial growth, well diffusion",,20 µg/mL,inhibition zone,3 mm
CC(=O)NC[C@H]1CN(c2ccc(N3CCOCC3)c(F)c2)C(=O)O1,Streptococcus pneumoniae,"microbial growth, agar dilution",ATCC49619,,MIC,0.5 µg/mL
CC1(C)C[C@H]2[C@H]1CC[C@]1(C)CCC[C@@]2(NS(C)(=O)=O)C1,HT-29,"cell growth or viability, CCK-8",,10 µM,inhibition,< 50%
CC1(C)S[C@@H]2[C@H](NC(=O)[C@H](N)c3ccc(O)cc3)C(=O)N2[C@H]1C(=O)O,Vibrio vulnificus,"microbial growth, broth dilution",,,MIC90,3 µM
CC1(C)C[C@H]2[C@H]1CC[C@]1(C)CCC[C@@]2(n2cc(CN3CCOCC3)nn2)C1,HT-29,"cell growth or viability, CCK-8",,10 µM,inhibition,< 50%
CCCS(=O)(=O)Oc1cc(C=NNC(=O)CSc2nc3c(C)cccc3c(=O)n2-c2ccccc2)ccc1OC,Klebsiella pneumoniae,"microbial growth, well diffusion",,20 µg/mL,inhibition zone,2 mm
O=c1c2cc(Cl)ccc2nc(-c2ccccc2)n1N=Cc1cccc(O)c1,LLC-PK1,"cell growth or viability, MTT",,72 h,IC50,321 µM
CC1(C)C[C@H]2[C@H]1CC[C@]1(C)CCC[C@@]2(NS(=O)(=O)c2cc(Cl)cc(Cl)c2O)C1,HT-29,"cell growth or viability, CCK-8",,10 µM,inhibition,< 50%
COc1cc(C=NNC(=O)CSc2nc3ccc(Cl)cc3c(=O)n2-c2ccccc2)ccc1OS(C)(=O)=O,Klebsiella pneumoniae,"microbial growth, well diffusion",,20 µg/mL,inhibition zone,2 mm
O=c1c2cc(Cl)ccc2nc(-c2ccccc2)n1N=Cc1ccc(Cl)c(Cl)c1,LLC-PK1,"cell growth or viability, MTT",,72 h,IC50,337 µM
COc1ccc(C=NNC(=O)CSc2nc3ccc(Cl)cc3c(=O)n2-c2ccccc2)cc1OS(C)(=O)=O,Klebsiella pneumoniae,"microbial growth, well diffusion",,20 µg/mL,inhibition zone,3 mm
CN[C@H](CC(C)C)C(=O)N[C@H]1C(=O)N[C@@H](CC(N)=O)C(=O)N[C@H]2C(=O)N[C@H]3C(=O)N[C@H](C(=O)N[C@H](C(=O)O)c4cc(O)cc(O)c4-c4cc3ccc4O)[C@H](O)c3ccc(c(Cl)c3)Oc3cc2cc(c3O[C@@H]2O[C@H](CO)[C@@H](O)[C@H](O)[C@H]2O[C@H]2C[C@](C)(N)[C@H](O)[C@H](C)O2)Oc2ccc(cc2Cl)[C@H]1O,Streptococcus pneumoniae,microbial growth,PRSP,clinical isolate,MIC90,1 µg/mL
